# An excerpt weighted towards active compounds, which were near 4.9% of everything screened.
# NF-kB expr up: activators of NF-kB expression in neurons, primary screen, cell-based, HTS; human neuronal cells, NF-kB reporter expression; active compounds read high; fold change at 12.5 µM; 190,000 compounds, 1.6% hits; in the data active means fold change above about 3.3
# STAT3 inh: IL-6 driven STAT3 reporter inhibitors, primary screen, U3A cells, luciferase, luminescence, MLSCN library | inhibition, % at 5.5 µM | 190,000 compounds, 0.89% hits | IL-6 STAT3-luciferase reporter; host cell line lacks STAT1;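 active means inhibition above the mean inhibition across all screened compounds plus 3 SD, cut at about 44% in these data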
# STAT1 activator: STAT1 signaling activators, primary screen, cell-based, HTS, luciferase reporter; NIH 3T3 STAT1-luciferase reporter, IFN-gamma, luminescence; 100% = IFN-gamma alone, no compound; activation (% of control), % at 5.5 µM; 200,000 compounds, 2.6% hits; AID 932, 2007;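 active means activation above the screen-wide mean activation plus 3 SD, cut at about 130% in these data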
# STAT1 inh: STAT1 signaling inhibitors, primary screen, cell-based, HTS, luciferase reporter; inhibition, % at 5.5 µM; 200,000 compounds, 0.35% hits; NIH 3T3 STAT1-luciferase reporter, IFN-gamma, luminescence; AID 920, 2007;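 active means inhibition above a set limit, the mean inhibition across all tested compounds plus 3 SD, cut at about 34% in these data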
# APP 5'UTR act: activators of APP 5'UTR luciferase reporter, primary screen, SH-SY5Y cells | SH-SY5Y APP 5'UTR luciferase reporter, luminescence; zero percent = DMSO vehicle wells | activation, % at 2 µM | 190,000 compounds, 1% hits | AID 1276, 2008;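 active means activation above a set limit, based on mean plus 3 SD of controls, cut at about 140% in these data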
# STAT3 act: IL-6 driven STAT3 reporter potentiators, primary screen, U3A cells, luciferase, luminescence, MLSCN library | IL-6 STAT3-luciferase reporter; 100% = signal with IL-6 EC80 alone | activation (% of control), % at 5.6 µM | 190,000 compounds, 0.91% hits;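 active means activation above the screen-wide mean of compound activation plus 3 SD, cut at about 130% in these data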
#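 Material: STAT3-luciferase reporter U3A cells; Probe or stimulus: IL-6 (33 ng/mL); Incubation: compound pre-incubation 1 h before IL-6, then 6 h stimulation at 37 °C; Technique: luminescence from STAT3-driven luciferase reporter; Evaluation: % activation versus median of IL-6-stimulated wells; Controls: IL-6-only high control.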
# Numbers stand for hits; . = inactive; / = no result given.
SMILES,NF-kB expr up,STAT3 inh,STAT1 activator,STAT1 inh,APP 5'UTR act,STAT3 act
CN1CCN(c2ccc(NC(=O)Cc3ccccc3)cc2)CC1,.,.,.,.,/,.
S=C(Nc1ccccc1Cl)N1CCC(c2ccccc2)C1 (configuration not stated),3.4,.,148,.,.,.
Cc1ccc(NC(=O)N2CCN(Cc3ccc4c(c3)OCO4)CC2)cc1,.,.,.,.,.,.
O=C1C(Cl)=C(Nc2ccccc2O)C(=O)N1c1ccccc1,4.32,.,.,.,.,.
Cc1nn(Cc2cccc(F)c2)c(C)c1NC(=O)c1c(Cl)cnn1C,.,.,.,.,.,.
COc1ccc(C(=O)Nc2nc(C)c(C(=O)N(C)C)s2)cc1OC,.,.,.,.,.,.
COc1ccc2c(c1)[nH]c1c(N3CCN(Cc4ccc5c(c4)OCO5)CC3)ncnc12,.,77,.,.,.,.
O=C(NC1CCCCC1)c1cc(-c2ccco2)on1,.,.,130,.,.,.
Cc1ccc(/C(N)=N/OC(=O)/C=C/c2ccccc2)cc1,.,.,.,.,.,.
CCCCOC(=O)Nc1ccc(C(C)C)cc1,.,.,130.3,.,.,.
N#Cc1ccc(CSc2nnc(Nc3ccccc3)s2)cc1,.,.,.,.,.,.
Cc1[nH]nc2c1/C(=N\O)CCC2,.,.,.,.,.,.
CC(=O)Nc1cc(O)cc(O)c1,/,/,/,/,.,/
Cc1nn(-c2ccccc2Cl)c(Cl)c1/C=N/Nc1nc2ccccc2s1,.,73.2,.,.,.,.
O=C(/C=C/c1cccs1)Nc1ccc(Br)cn1,5.6,.,178,.,.,133
Cc1cccc(-c2nsc(SCC(=O)N3CCCC3)n2)c1,3.9,.,134,.,.,.
Fc1ccc(Nc2nc3ccccc3s2)cc1,3.3,.,146,.,.,.
CC(C)OC(=O)/C(=C\c1cccc2ccccc12)NC(=O)c1ccccc1,.,.,.,.,.,.
N=C1SC(c2ccccc2)C(=O)N1c1ncc(Cc2ccccc2Cl)s1 (configuration not stated),.,.,.,.,.,.
O=C(CN1CCOCC1)Nc1ccc(Oc2ccccc2)cc1,.,.,.,.,.,.
O=C(/C=C/c1ccccc1Cl)NC(=S)Nc1ccccc1C(=O)NC1CCCCC1,.,.,.,.,.,.
O=C(CSc1nc2ccccc2s1)N1c2ccccc2Sc2ccccc21,.,.,.,.,.,.
Cc1ccc2cccc(NC(=S)NC(=O)c3ccn(C)n3)c2n1,.,.,.,.,.,.
O=C(O)c1cccc(NC(=O)c2ccc(Cl)c(S(=O)(=O)N3CCCCCC3)c2)c1,.,52.8,.,39.5,.,.
O=C(NNc1nc2cc3c(cc2s1)OCO3)c1cccc(F)c1,.,.,.,.,.,.
SMILES,NF-kB expr up,STAT3 inh,STAT1 activator,STAT1 inh,APP 5'UTR act,STAT3 act
N/C(=N\OC(=O)c1cc(Cl)ccc1Cl)c1ccccn1,.,.,.,.,172,.
O=C(OC1C2CCC1C1CN(CCc3ccccc3)CC12)c1ccccc1 (configuration not stated),.,.,.,.,.,.
Cc1nc(-c2ccc(Cl)cc2)sc1C(=O)O,.,.,138,.,.,.
CC(C)(C)C1CCc2c(C(=O)N/N=C/c3cccs3)csc2C1 (configuration not stated),.,.,129,.,.,.
Cn1ccnc1SCC(=O)c1ccc2ccccc2c1,.,.,146,.,164,.
CCNc1nc(SC(C(C)=O)C(C)=O)nc(N(C)C)n1,.,.,.,.,.,.
COc1ccccc1-c1nc(-c2ccccn2)no1,.,75,.,36,.,.
S=C(Nc1ccc(Cl)c(Cl)c1)N1CCOCC1,.,.,.,.,.,.
O=[N+]([O-])c1ccc(CSc2nc3ccccc3[nH]2)cc1,.,.,141,.,.,.
CC(=O)Nc1cc2nn(-c3ccccc3)nc2cc1Cl,5.3,.,131,.,.,.
CN(C)S(=O)(=O)c1ccc(C(=O)NCCOc2ccccc2)cc1,.,.,131,.,/,.
O=C(N/N=C/C=C\c1ccccc1[N+](=O)[O-])c1cccs1,5.2,.,.,.,.,.
Clc1cccc(C2CCN(Cc3nc(CC4CC4)no3)C2)c1 (configuration not stated),.,.,.,.,.,.
Cc1cccc(NC(=O)c2onc3c2CCCC3)c1C,.,.,140.4,.,.,.
COc1ccc(Nc2nc(N3CCCC3)c3ccccc3n2)cc1,.,.,.,.,.,.
COC(=O)c1ccc(NN=Nc2ccc(C)cc2)cc1,.,.,137.0,.,.,.
Cc1cccc(OC(C)C(=O)N/N=C\c2ccncc2)c1 (configuration not stated),.,.,.,.,.,.
CCC(=O)Nc1nc2cc(OC)ccc2s1,3.6,.,140,.,.,.
O=C(CSC1=NCCN1)Nc1cccc([N+](=O)[O-])c1,.,.,133,.,.,.
CCOc1ccc(/C=N/n2c(SC)nnc2-c2ccccc2)cc1OCC,5.5,.,.,.,.,.
COCCn1c(-c2ccc(Cl)cc2)cnc1SCC(=O)NCCc1ccc(OC)c(OC)c1,.,.,.,.,.,.
CC(C)C(NC(=O)OCc1ccccc1)C(=O)NC1CCCCC1 (configuration not stated),.,.,.,.,.,.
O=C(NCCOc1ccccc1Cl)c1cc(F)c(F)cc1Cl,3.8,.,130,.,.,.
C=CCn1c(SCC(=O)c2c(N)n(CCC)c(=O)n(C)c2=O)nnc1-c1ccncc1,.,.,.,.,.,.
Cc1nc2ccccc2c2oc(C(=O)N3CCc4ccccc43)cc12,.,/,.,.,.,/
SMILES,NF-kB expr up,STAT3 inh,STAT1 activator,STAT1 inh,APP 5'UTR act,STAT3 act
S=C(Nc1ccccc1)Nc1ccc(OCc2ccc(Cl)cc2Cl)cc1,.,64,.,59,.,.
COc1ccc(/C=N/NC(=O)CCSc2nc3ccccc3s2)cc1,.,.,.,.,.,.
Oc1ccc(C=Nc2cccc3ncccc23)c(O)c1,.,.,.,.,.,.
COc1ccc(NC(=S)c2ccc(N(C)C)cc2)cc1,.,.,149.2,.,135.4,.
Cc1cc2n(n1)C(c1ccccc1)CC(c1ccc(Br)cc1)=N2 (configuration not stated),.,.,.,.,.,.
CN(C)/C=C/C(=O)c1ccc(Oc2ccccc2)cc1,.,.,135.3,.,.,.

# Compound activity (PubChem)
